Data reported in ChEMBL document CHEMBL4261499, “Chiral disubstituted piperidinyl ureas: a class of dual diacylglycerol lipase-α and ABHD6 inhibitors” (Medchemcomm, 2017).
The source made the active and inactive calls. The calls are words filed in the database; no cut-off is given here.

Assays:
Type in all cases: tissue-based
[1] = target: 1-acylglycerol-3-phosphate O-acyltransferase ABHD5 (Mus musculus) (UniProt Q9DBL9); assay: Inhibition of MB064 labelling of ABHD5 in mouse brain homogenates at 10 uM pretreated for 30 mins followed by MB064 addition and measured after 20 mins by activity based protein profiling assay
Chain of 1-acylglycerol-3-phosphate O-acyltransferase ABHD5 (Mus musculus) (Q9DBL9 whole entry, looked up): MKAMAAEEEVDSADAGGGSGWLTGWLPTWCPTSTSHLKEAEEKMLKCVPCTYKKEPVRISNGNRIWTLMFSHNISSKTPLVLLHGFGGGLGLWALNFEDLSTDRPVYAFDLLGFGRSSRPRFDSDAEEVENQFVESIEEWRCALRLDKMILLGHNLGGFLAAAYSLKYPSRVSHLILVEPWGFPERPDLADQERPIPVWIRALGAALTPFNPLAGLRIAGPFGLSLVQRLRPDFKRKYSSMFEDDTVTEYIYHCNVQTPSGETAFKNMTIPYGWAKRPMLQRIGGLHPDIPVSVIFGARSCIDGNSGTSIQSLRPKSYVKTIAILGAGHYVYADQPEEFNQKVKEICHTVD
Outline: (§1)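 Mouse brain membrane proteome preincubated 30 min with inhibitor (10 μM), then labelled with MB064 probe (0.25 μM, 20 min). Readout by gel-based competitive ABPP. Band intensities corrected for protein loading per lane from Coomassie staining. Means ± SEM, n = 3.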

[2] = target: T1, Epoxide hydrolase 4 (Mus musculus) (UniProt Q6IE26); assay: Inhibition of MB064 labelling of ABHD7 in mouse brain homogenates at 10 uM pretreated for 30 mins followed by MB064 addition and measured after 20 mins by activity based protein profiling assay; outline: as §1
T1 sequence (whole entry): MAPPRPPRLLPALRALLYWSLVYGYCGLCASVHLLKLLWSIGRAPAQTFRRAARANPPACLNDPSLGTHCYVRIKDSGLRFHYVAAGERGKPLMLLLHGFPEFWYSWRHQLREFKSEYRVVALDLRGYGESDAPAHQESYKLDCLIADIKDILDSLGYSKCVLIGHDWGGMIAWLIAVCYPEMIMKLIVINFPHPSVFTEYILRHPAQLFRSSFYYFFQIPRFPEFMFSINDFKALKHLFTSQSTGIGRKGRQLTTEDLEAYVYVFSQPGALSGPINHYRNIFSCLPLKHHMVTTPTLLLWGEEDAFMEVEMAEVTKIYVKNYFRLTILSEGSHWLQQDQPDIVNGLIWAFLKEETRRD

Mus musculus = species on record: Mus musculus; assay: Inhibition of FP-TAMRA labelling of FAAH in mouse brain homogenates at 10 uM pretreated for 30 mins followed by FP-TAMRA addition and measured after 20 mins by activity based protein profiling assay
Outline: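 Mouse brain membrane proteome (2 mg mL-1) preincubated 30 min at r.t. with inhibitor (10 μM) or DMSO vehicle, then labelled with TAMRA-FP, 500 nM final, 20 min at r.t. Reaction quenched with Laemmli sample buffer. Readout by gel-based competitive ABPP with Coomassie staining as loading control.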

inhibition [1] | inhibition [2] | Compound | inhibition (Mus musculus)
Active | Active | O=C(N1CCC=C[C@@H]1COCc1ccccc1)n1cc(-c2ccc([N+](=O)[O-])cc2)nn1 | Active
Active | Active | O=C(N1C[C@@H](O)C=C[C@@H]1COCc1ccccc1)n1cc(-c2ccc(-c3ccccc3)cc2)nn1 | Active
Active | Active | O=C(N1CCC=C[C@@H]1COCc1ccccc1)n1cc(-c2ccccc2)nn1 | Active
